This note sets out measurements from ChEMBL document CHEMBL4130555, “Heterodimeric Diterpenoids Isolated from Euphorbia ebracteolata Roots and Their Inhibitory Effects on α-Glucosidase” (J Nat Prod, 2017).

Bounds are passed on as bounds.

The subject of one assay is HCT-8. Briefly: Cytotoxicity against human HCT8 cells by MTT assay. It is filed as functional, cell-based.
For the next assay, the system named is Bel-7402. Briefly: Cytotoxicity against human Bel7402 cells by MTT assay. It is filed as functional, cell-based. Background: Formazan colour is commonly taken as a measure of viable cells.
Assay [1] is described as follows: Inhibition of baker's yeast alpha-glucosidase using p-nitrophenyl-alpha-D-glucopyranoside as substrate preincubated for 0.5 hrs followed by substrate addition measured for 0.5 hrs. The arrangement: species or system Saccharomyces cerevisiae. A digest of the protocol:
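Enzyme activity measured with p-NPG as substrate, acarbose run alongside as positive control; procedure follows a previously published protocol.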

Assay [2] can be described thus: Inhibition of acetyltransferase activity of Mycobacterium tuberculosis H37Rv GlmU expressed in Escherichia coli BL21(DE3) using acetylcoA as substrate after 30 mins.
The next assay deals with BGC-823. Briefly: Cytotoxicity against human BGC823 cells by MTT assay. It is filed as functional, cell-based.
In another assay the test system is A2780. Briefly: Cytotoxicity against human A2780 cells by MTT assay. It is filed as functional, cell-based.
Another assay has as its system A549. Briefly: Cytotoxicity against human A549 cells by MTT assay. The assay is classed as functional, cell-based.
The nature of assay [3]: Non-competitive inhibition of baker's yeast alpha-glucosidase using p-nitrophenyl alpha-D-glucopyranoside as substrate preincubated for 0.5 hrs followed by substrate addition measured for 0.5 hrs by Lineweaver-Burk plot analysis. Set-up: species or system Saccharomyces cerevisiae.

For the compound `C=C[C@@]1(C)CC[C@]2(C)c3cc4c(c(C)c3CC[C@H]2C1)O[C@@H]1C2=C(C)C(=O)O[C@@]2(O4)[C@H](O)[C@H]2[C@]3(C)CCCC(C)(C)[C@H]3CC[C@@]12O`, the IC50 with HCT-8 is over 100 µM; in the assay with Bel-7402 it was over 100 µM; in assay [1] it was 50.4 µM; in assay [2] it was 41.9 µM; in the assay with BGC-823 it was over 100 µM; in the assay with A2780, over 100 µM. This compound also returned an IC50 with A549 of over 100 µM.

Compound `C=C[C@@]1(C)CC[C@]2(C)c3cc(O[C@@]45OC(=O)C(C)=C4[C@H]4O[C@]46CC[C@@H]4C(C)(C)CCC[C@@]4(C)[C@@H]6[C@H]5O)c(O)c(C)c3CC[C@H]2C1` came in with a Ki in assay [3] of 10.8 µM. Also, the IC50 is over 100 µM in the assay on HCT-8; over 100 µM with Bel-7402; 7.94 µM in assay [1]; over 100 µM in assay [2]; over 100 µM in the assay with BGC-823; over 100 µM in the assay with A2780. This compound returned an IC50 in the assay with A549 of over 100 µM.

In the case of `C[C@H]1O[C@H](O[C@H]2[C@H](O)[C@@H](O)[C@@H](O[C@H]3[C@H](O)[C@@H](O)C(O)O[C@@H]3CO)O[C@@H]2CO)[C@H](O)[C@@H](O)[C@@H]1N[C@H]1C=C(CO)[C@@H](O)[C@H](O)[C@H]1O` (stereo partly specified) [ACARBOSE], half-maximal inhibition in assay [1] (IC50) was put at 579 µM.

The IC50 is the concentration needed to halve the response being measured. A lower IC50 goes with inhibition by little substance. As a reminder, the Ki is a dissociation constant, usually derived from enzyme kinetics or from competition with a known ligand. Read a low Ki as a stronger hold on the target.
